One data set has as its system HepG2. Kind of data set: Cytotoxicity against human HepG2 cells assessed as reduction in cell viability at 10 to 20 uM measured after 48 hrs by MTT assay. The data set is classed as functional, cell-based. Conditions: dose 10-20 µM. Summed up:
(§1)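 MTT assay with 48 h compound exposure at 10 or 20 µM. Cells seeded 6 × 10⁴ per well and grown 24 h beforehand. MTT 4 h, DMSO solubilisation, A490 read. Percent cell death given as mean ± SD, n = 3.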
(Formazan colour is commonly taken as a measure of viable cells.)

Data set [1] is described as follows: Metal chelating activity assessed as compound-Cu2+ complex formation measured after 40 mins by calcein dye based fluorescence assay. Conditions: dose 10-50 µM. Summed up: (§2)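 Calcein (10 µM) in 50 mM HEPES was quenched by 10 µM CuCl₂ (or FeCl₃ for the Fe³⁺ arm). Chelator was added from DMSO stock to a final 10 or 50 µM and incubated 40 min at room temperature. Recovery rate was calculated from fluorescence (λex 485 / λem 520 nm); n = 3.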

Data set [2] concerns PANC-1. Kind of data set: Cytotoxicity against human PANC-1 cells assessed as reduction in cell viability at 10 uM measured after 48 hrs by MTT assay. The data set is classed as functional, cell-based. A digest of the protocol:
as §1

Data set [3] is described as follows: Metal chelating activity assessed as compound-Fe3+ complex formation measured after 40 mins by calcein dye based fluorescence assay. Particulars: dose 10-50 µM. A digest of the protocol: as §2
A further data set deals with A549. Kind of data set: Cytotoxicity against human A549 cells assessed as reduction in cell viability at 10 to 20 uM measured after 48 hrs by MTT assay. Conditions: dose 10-20 µM. It is filed as functional, cell-based.
The subject of data set [4] is PANC-1. Kind of data set: Cytotoxicity against human PANC-1 cells assessed as reduction in cell viability at 20 uM measured after 48 hrs by MTT assay relative to control. It is filed as functional. Summed up:
as §1

The test system of another data set is HeLa. Kind of data set: Cytotoxicity against human HeLa cells assessed as reduction in cell viability at 10 to 20 uM measured after 48 hrs by MTT assay. It is filed as functional, cell-based. Conditions: dose 10-20 µM.
For a further data set, the system named is MCF7. Nature of the data set: Cytotoxicity against human MCF7 cells assessed as reduction in cell viability at 10 to 20 uM measured after 48 hrs by MTT assay. Particulars: dose 10-20 µM. The data set is classed as functional, cell-based. A digest of the protocol:
as §1

Data set [5] can be described thus: Stability of compound in pH 7.4 PBS buffer measured after 5 to 24 hrs by RP-HPLC analysis. The data set is classed as physicochemical. Particulars: time 5-24 hrs. Summed up: (§3)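 Compound (1 µM) stirred at 37 °C either in PBS (pH 5.0, 7.4 or 10.0) containing 5% DMSO or in DMEM with 10% FBS. Aliquots were analysed by RP-HPLC (0.1% TFA water/methanol gradient, 256 nm) for remaining intact compound, up to 24 h.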

Data set [6] has as its system PANC-1. Kind of data set: Cytotoxicity against human PANC-1 cells assessed as reduction in cell viability measured after 48 hrs in presence of FeCl3 by MTT assay. It is filed as functional, cell-based. Conditions: PANC-1, 48 h. A digest of the protocol: (§4)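 Cells seeded 6 × 10⁴ per well, cultured 24 h at 37 °C under 5% CO₂, then exposed to compound for 48 h, with or without 50 µM CuCl₂ or FeCl₃ co-incubation. MTT added for 4 h at 37 °C, formazan dissolved in DMSO, A490 read. IC50 reported as mean (SD), n = 3.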

A short description of data set [7]: Stability of compound in pH 5 PBS buffer measured after 5 to 24 hrs by RP-HPLC analysis. The data set is classed as physicochemical. Conditions: time 5-24 hrs. Summed up: as §3
Data set [8] can be described thus: Stability of compound in DMEM with 10% fetal bovine serum measured after 5 to 24 hrs by RP-HPLC analysis. It is filed as cell-free. Particulars: time 5-24 hrs. A digest of the protocol: as §3
Data set [9] is described as follows: Cytotoxicity against human RWPE2 cells assessed as reduction in cell viability measured after 48 hrs by MTT assay. It is filed as cell-based. Particulars: RWPE2, 48 h. Summed up:
as §4

Data set [10] is described as follows: Stability of compound in pH 10 PBS buffer measured after 5 to 24 hrs by RP-HPLC analysis. Particulars: time 5-24 hrs. It is filed as physicochemical. A digest of the protocol:
as §3

The subject of data set [11] is SW1990. Nature of the data set: Cytotoxicity against human SW1990 cells assessed as reduction in cell viability measured after 48 hrs in presence of FeCl3 by MTT assay. It is filed as functional, cell-based. Particulars: SW1990, 48 h. A digest of the protocol: as §4
Data set [12] is described as follows: Cytotoxicity against human H6C7 cells assessed as reduction in cell viability measured after 48 hrs by MTT assay. It is filed as cell-based. Particulars: H6C7, 48 h. A digest of the protocol:
as §4

Data set [13] has as its system PANC-1. Kind of data set: Cytotoxicity against human PANC-1 cells assessed as reduction in cell viability measured after 48 hrs in presence of CuCl2 by MTT assay. The data set is classed as functional, cell-based. Conditions: PANC-1, 48 h. Summed up: as §4
The test system of data set [14] is SW1990. Nature of the data set: Cytotoxicity against human SW1990 cells assessed as reduction in cell viability measured after 48 hrs by MTT assay. It is filed as functional, cell-based. Conditions: SW1990, 48 h. A digest of the protocol:
as §4

The test system of data set [15] is SW1990. Kind of data set: Cytotoxicity against human SW1990 cells assessed as reduction in cell viability measured after 48 hrs in presence of CuCl2 by MTT assay. The data set is classed as functional, cell-based. Conditions: SW1990, 48 h. A digest of the protocol: as §4
Data set [16] relates to PANC-1. Nature of the data set: Cytotoxicity against human PANC-1 cells assessed as reduction in cell viability measured after 48 hrs by MTT assay. It is filed as functional, cell-based. Conditions: PANC-1, 48 h. Summed up: as §4
Data set [17] relates to SW1990. Kind of data set: Induction of apoptosis in human SW1990 cells at 12 uM measured after 24 hrs by Annexin V-FITC/propidium iodide staining based flow cytometry. It is filed as functional, cell-based. Summed up:
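SW1990 cells seeded 5 × 10⁵ per well and grown 24 h, then treated 24 h at 8 or 12 µM. Optional 1 h pretreatment with 20 mM NAC or 50 µM carboxyl-PTIO before 12 µM treatment. Cells stained with annexin V-FITC 15 min and PI 5 min at room temperature in the dark, then analysed by flow cytometry. Mean ± SD, n = 3.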
Background: In flow cytometry, cells or beads pass a laser one at a time.

In data set [18] the test system is SW1990. Kind of data set: Cytotoxicity against human SW1990 cells assessed as reduction in cell viability at 10 to 20 uM measured after 48 hrs by MTT assay. The data set is classed as functional, cell-based. Particulars: dose 10-20 µM. A digest of the protocol:
as §1

What is called IC50 is the concentration needed to halve the response being measured.

Molecules are shown by their SMILES. The source made the active and inactive calls. The calls are words filed in the database; no cut-off is given here.

Turning to `O=C(/C=C/c1ccc2cccc(O)c2n1)NCCOc1no[n+]([O-])c1S(=O)(=O)c1ccccc1`, the result with HepG2, in the data set on PANC-1 [2], in the data set on A549, in the data set on PANC-1 [4], with HeLa and with MCF7 was Active. The Activity entry in [1] and in data set [3] was “Dose-dependent effect” throughout.
Take `O=C(c1ccc2cccc(O)c2n1)N1CCN(CCOc2no[n+]([O-])c2S(=O)(=O)c2ccccc2)CC1`: the result in the data set on HepG2, in the data set on PANC-1 [2], in the data set with A549, in the data set on PANC-1 [4], in the data set on HeLa and with MCF7 was Active. Further, the Activity result in [1] and in data set [3] was “Dose-dependent effect” throughout.
Take `CC1(C)OB(c2ccc(COc3cccc4ccc(C(=O)NCCCOc5no[n+]([O-])c5S(=O)(=O)c5ccccc5)nc34)cc2)OC1(C)C`: the Stabilty entry in [5], in data set [7] and in data set [10] was “Stable” in each case. The IC50 was 25.3 µM in the data set with PANC-1 [6]; 39.8 µM in [9]; 20.8 µM in the data set on SW1990 [11]; 40.4 µM in data set [12]; 4.89 µM in the data set with PANC-1 [13]; 15.7 µM in the data set with SW1990 [14]. The values for the 50% inhibitory concentration (IC50) in the data set on SW1990 [15] and in the data set with PANC-1 [16] were 3.2 µM and 17.1 µM, respectively. In [8], the Stability entry is listed as “Stable”.
As for `CC1(C)OB(c2ccc(COc3cccc4ccc(C(=O)N5CCC(Oc6no[n+]([O-])c6S(=O)(=O)c6ccccc6)CC5)nc34)cc2)OC1(C)C`, the Stabilty result in data set [5], in data set [7] and in data set [10] was “Stable” throughout. The IC50 in the data set on PANC-1 [6] was found to be 38.2 µM; in data set [9], 28.6 µM; in the data set on SW1990 [11], 34.2 µM; in [12], 34.2 µM; with PANC-1 [13], 3.47 µM; with SW1990 [14], 12.1 µM. Further, the IC50 amounted to 2.88 µM with SW1990 [15] and 13.2 µM with PANC-1 [16]. In addition, in data set [8], the Stability result is given as “Stable”.
Turning to `O=C(/C=C\c1ccc2cccc(O)c2n1)N1CCN(CCOc2no[n+]([O-])c2S(=O)(=O)c2ccccc2)CC1`, the outcome with HepG2, in the data set with PANC-1 [2], in the data set with A549, with PANC-1 [4], with HeLa and in the data set with MCF7 was Active. Also, the Activity result in [1] and in data set [3] was “Dose-dependent effect” throughout.
On to `O=C(c1ccc2cccc(OCc3ccc(B(O)O)cc3)c2n1)N1CCC(Oc2no[n+]([O-])c2S(=O)(=O)c2ccccc2)CC1`, for which the Stabilty entry in [5], in data set [7] and in data set [10] was “Stable” throughout. Also, the IC50 in the data set on PANC-1 [6] was 20.5 µM; in data set [9], 30.1 µM; in the data set with SW1990 [11], 18.7 µM; in [12], > 50 µM; in the data set with PANC-1 [13], 2.69 µM; in the data set on SW1990 [14], 12.9 µM. In addition, the IC50 with SW1990 [15] was determined as 3.05 µM; with PANC-1 [16], 16.6 µM. Besides, in data set [8], the Stability result is “Stable”.
On to `O=C(/C=C\c1ccc2cccc(O)c2n1)N1CCC(Oc2no[n+]([O-])c2S(=O)(=O)c2ccccc2)CC1`, for which the result in the data set on HepG2, with PANC-1 [2], with A549, with PANC-1 [4], in the data set with HeLa and in the data set with MCF7 was Active. Further, the Activity entry in [1] and in data set [3] was “Dose-dependent effect” throughout.
Take `O=C(/C=C/c1ccc2cccc(O)c2n1)NCCCOc1no[n+]([O-])c1S(=O)(=O)c1ccccc1`: the outcome in the data set with HepG2, in the data set with PANC-1 [2], with A549, with PANC-1 [4], with HeLa and in the data set on MCF7 was Active. Moreover, the Activity entry in [1] and in data set [3] was “Dose-dependent effect” each time.
On to `O=C(NCCOc1no[n+]([O-])c1S(=O)(=O)c1ccccc1)c1ccc2cccc(O)c2n1`, for which the outcome in the data set with HepG2, with PANC-1 [2], in the data set on A549, in the data set on PANC-1 [4], with HeLa and in the data set with MCF7 was Active. The Activity result in [1] and in data set [3] was “Dose-dependent effect” each time.
Turning to `O=C(NCCCOc1no[n+]([O-])c1S(=O)(=O)c1ccccc1)c1ccc2cccc(OCc3ccccc3)c2n1`, in the data set on SW1990 [17], the result was Active. In the data set on SW1990 [18], the result was inactive.

The record behind these values is ChEMBL document CHEMBL4732146, “Nitric oxide-donating and reactive oxygen species-responsive prochelators based on 8-hydroxyquinoline as anticancer agents” (Eur J Med Chem, 2021).
